PglD inh = blocks C. jejuni PglD acetyltransferase activity. purified PglD enzyme, DTNB colorimetric CoA detection. inhibition, % at 12.5 µM. 360,000 compounds, 0.098% hits. AID 602405; in the data active = inhibition above about 16%, passing the limit was not always enough; inconclusive = no clear call, values can overlap the other calls
SR-BI HDL uptake = inhibitors of mouse SR-BI mediated HDL lipid uptake; 320,000 compounds, 0.96% hits; Q61009; inhibition, % at 12.5 µM; ldlA[mSR-BI] CHO cells, DiI-HDL uptake fluorescence, 3 h;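 active = mean replicate inhibition of at least 70% and a set share of replicates each scoring 70 or more; inconclusive = meets just one of the two criteria; inactive = fails both criteria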;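 note: 0% = median of neutral control wells and 100% = median of positive control wells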
Target sequence (Q61009 whole entry, looked up): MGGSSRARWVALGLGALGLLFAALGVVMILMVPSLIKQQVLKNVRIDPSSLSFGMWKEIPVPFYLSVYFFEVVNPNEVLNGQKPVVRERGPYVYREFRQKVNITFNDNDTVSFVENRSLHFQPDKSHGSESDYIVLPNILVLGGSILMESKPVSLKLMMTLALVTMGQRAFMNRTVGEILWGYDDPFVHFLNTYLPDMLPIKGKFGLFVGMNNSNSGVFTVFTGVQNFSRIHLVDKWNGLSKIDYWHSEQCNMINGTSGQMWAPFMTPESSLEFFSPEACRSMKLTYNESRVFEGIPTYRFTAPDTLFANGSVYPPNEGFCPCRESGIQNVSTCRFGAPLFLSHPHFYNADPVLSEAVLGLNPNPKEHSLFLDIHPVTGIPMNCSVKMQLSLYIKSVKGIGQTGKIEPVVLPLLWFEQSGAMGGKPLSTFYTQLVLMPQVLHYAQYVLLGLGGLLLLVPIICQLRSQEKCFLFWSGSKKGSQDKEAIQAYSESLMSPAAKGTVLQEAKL
SR-BI DiI-HDL act = enhances SR-BI lipid uptake from DiI-HDL; activation, % at 12.5 µM; CHO ldlA[mSR-BI] cells, DiI-HDL uptake fluorescence, 3 h; 100 = double the neutral-control signal; 320,000 compounds, 0.096% hits;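 active = mean replicate activation of at least 60% and every replicate at or above 60%; inconclusive = mean or all-replicate condition met, but not both; inactive = mean below 60% and not all replicates reaching 60%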;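 note: 0% = median plate neutral-control signal and 100% = twice that signal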
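material = CHO ldlA[mSR-BI] cells | medium = Ham's F12 with 0.5% BSA, HEPES 25 mM, pH 7.4 | reagent = fluorescent DiI-HDL, 10 µg/mL final | compound dosing = single-point compound dose | incubation = 3 h, 37 °C | measured by = bottom-read fluorescence, 550/595 nm | measure = HDL uptake via cellular fluorescence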
HIV Env fusion = inhibitors of HIV Env-mediated cell fusion; HeLa-JRFL Env/CEM21 cell fusion, luciferase; inhibition, % at 12.3 µM; 360,000 compounds, 1.1% hits;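 active = mean replicate inhibition score of at least 50 and every replicate individually at or above 50; inconclusive = only one of the two criteria met; inactive = mean below 50 and not all replicates reaching 50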;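 note: 0% = plate neutral controls and 100% = maraviroc near 300 nM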
N-glyco inh = blocks N-linked glycosylation in D54 reporter cells | D54 ERlucT glycosylation luciferase reporter, 24 h; percent of 100 nM tunicamycin response | reporter increase, % at 12.5 µM | 360,000 compounds, 0.23% hits | AID 588692;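 active = mean luciferase reporter signal, scaled so untreated is 0 and the glycosylation-blocking control 100, at or above a set limit in every replicate; inconclusive = mean reaches the limit but not every replicate does; inactive = mean below the limit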;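 note: luciferase carries N-glycosylation sites so blocking glycosylation raises the light; 0% = median of neutral control wells and 100% = median of 100 nM tunicamycin wells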
Rtt109 Vps75 = C. albicans Rtt109 histone acetyltransferase inhibition; purified Rtt109/Vps75, ThioGlo CoA-SH fluorescence, 4 h; inhibition, % at 34.9 µM; Q5AAJ8; 330,000 compounds, 0.16% hits;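 active = inhibition of at least 50% in every replicate; inconclusive = best replicate reaches 50% inhibition but some replicates fall short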
* hit, by the source's call; ? = inconclusive; · = no result given; [ ] = remark or other dose. Hits are enriched below; roughly 1.9% of the tested compounds scored in any of these assays.

SMILES | PglD inh | SR-BI HDL uptake | SR-BI DiI-HDL act | HIV Env fusion | N-glyco inh | Rtt109 Vps75
COc1ccc(NC(=O)Nc2ccc3c(c2)CC(=O)N([C@H](C)CO)C[C@H](C)[C@@H](CN(C)Cc2ccc(Oc4ccccc4)cc2)O3)cc1 | 3 | · | · | -1[16.7 µM] | · | ·
O=C(C[C@H]1C[C@H]2c3cc(NC(=O)C4CCOCC4)ccc3O[C@H]2[C@H](CO)O1)NCc1ccccc1 | 2 | · | · | 1[16.7 µM] | · | ·
C=CCCC(=O)Nc1nc(C)c(-c2csc(Nc3cccc(OC)c3)n2)s1 | -4 | 87* | -87 | 0 | -2 | 5
CN(C(=O)c1cccc(NC(=O)Cc2ccc([N+](=O)[O-])cc2)c1)C1CCCCC1 | 0 | 39 | -39 | -13 | -2 | -4
COc1ccc(NC(=O)N(C)C[C@@H]2Oc3ccc(NC(=O)CCN4CCOCC4)cc3CC(=O)N([C@@H](C)CO)C[C@H]2C)cc1 | 2 | · | · | · | · | ·
Cc1ccc(S(=O)(=O)N[C@@H]2CC[C@@H](CCn3cc(-c4ccccc4F)nn3)O[C@H]2CO)cc1 | 5 | · | · | -14[16.7 µM] | · | ·
Cc1ccc(/C=C2\SC(=S)N(CCCC(=O)NNC(=O)c3ccccc3O)C2=O)cc1 | 7 | · | · | 96* | -8 | -4
Cc1[nH]n(-c2ccc(Br)cc2)c(=O)c1/C=N/NC(=O)c1ccccc1 | 4 | 136* | -136 | 51 | -9 | -3
O=C(NN1C(=O)/C(=C/C=C/c2ccco2)SC1=S)c1ccccc1O | 1 | 32 | -32 | -4 | -1 | 70*
COc1ccccc1C(=O)N1C[C@H]2[C@@H](c3ccccc31)[C@@H](CO)N2Cc1ccc(F)cc1 | -3 | · | · | · | · | ·
COc1ccc(-c2c(-c3cc(OC)cc(OC)c3)n(C)c3ccc(-c4ccc5[nH]ccc5c4)cc23)cc1 | -2 | 76* | -76 | 3 | -5 | 3
Cc1cc(C)c(S(=O)(=O)N2CCN=C2c2ccccc2)cc1C | 10 | -4 | 4 | 82* | 0 | 0
CN(Cc1cccs1)c1ncnc2sccc12 | · | -3 | 3 | 70* | -4 | -7
O=c1c2c([nH]c3ccccc13)CCCC2 | 1 | 18 | · | · | 0 | 6
CCOC(=O)c1c(NC(=O)c2cc3n(n2)C(C(F)(F)F)CC(c2cccs2)N3)sc(C)c1C (centres undefined) | -4 | -12 | 12 | 1 | 98* | 1
Cc1cc(F)ccc1-c1cc(C(=O)NCC2CCCCC2)[nH]n1 | 5 | · | · | 4 | 0 | ·
COc1ccc(CCNc2c3ccccc3nc3ccccc23)cc1OC | -7 | -43 | 43 | 26 | 84* | -18
COc1ccc(C(C)=O)cc1CC1(C)C(=O)Nc2ccc(-c3cccc(C(F)(F)F)c3)cc21 (centres undefined) | 3 | · | · | 79* | -4 | ·
O=C(CN1CCOCC1)N[C@@H]1CC[C@H](CCNC(=O)C2CCCCC2)O[C@@H]1CO | -3 | · | · | 14[16.7 µM] | · | ·
O=C(/C=C/c1ccccc1)Nc1cccc(C(=O)O)c1 | · | -13 | 13 | 78* | -10 | -8
COC(=O)[C@]1(C)N[C@H](CN(C)C(=O)Nc2ccc(OC)cc2)[C@@H]2C(=O)N(Cc3ccccc3)C(=O)[C@@H]21 | -4 | -26 | 26 | ? | 1 | 2
C[C@@H]1CN([C@H](C)CO)C(=O)c2cc(NC(=O)Nc3ccc(C(F)(F)F)cc3)ccc2O[C@@H]1CN(C)S(=O)(=O)c1ccc(F)cc1 | -5 | · | · | 12[16.7 µM] | · | ·

Compound activity (PubChem)
